Screens deposited in PubChem by several laboratories.
H69AR inhibit = blocks growth of human H69AR lung tumor cells. H69AR lung tumor viability, ATP luminescence, 72 h; hits give low values. actives 6% (n = 85,000). AID 598. viability, % at 10 µM;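 active = viability at or below 40%; inactive = viability above 40%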;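 note: multidrug resistant small cell line overexpressing MRP-1 efflux transporter; 100% = mean luminescence of untreated control wells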
HUVEC prolif 384 = blocks proliferation of human endothelial cells. actives 1.1% (n = 86,000). HUVEC proliferation, CellTiter-Glo luminescence, 72 h; hits give low values. viability, % at 10 µM (by protocol);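 active = viability at or below 30%; inactive = viability above 30%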;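 note: 100% = median luminescence of DMSO-only cell control wells on each plate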
HCT116 PTEN-null = growth suppressors of cells with PTEN tumor suppressor deletion. HCT116 PTEN-null viability, CellTiter-Glo, 60 h; hits give low values. viability, % at 10 µM. actives 1.2% (n = 140,000). AID 827;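 active = viability at or below a set limit, 4 SD under the median of all tested compounds, cut at about 3.7% in these data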;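 note: PTEN knockout HCT116 line with beta catenin targeted HCT116 as companion control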
bCat KO growth = beta-catenin-lacking colon tumor cell growth suppression | HCT116 beta-catenin knockout viability, CellTiter-Glo, 60 h; hits give low values | viability, % at 10 µM | actives 1.5% (n = 140,000) | AID 818;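 active = viability at or under a set limit, the compound median less 4 SD, cut at about 6% in these data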;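 note: 0% = Hyamine 1622 control at 20 µM and 100% = untreated cell control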
Lung fibro prol = blocks proliferation of human lung fibroblasts. LL 47 human lung fibroblast viability, ATP luminescence; hits give low values. actives 1.1% (n = 85,000). viability, % at 10 µM;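 active = viability at or below 50% in the single dose screen; inactive = viability above 50%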;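 note: compound exposure lasted 72 h before the ATP readout; 100% = median luminescence of untreated cell-only wells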
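Signal: luminescent ATP detection, CellTiter-Glo; assay system: LL 47 human lung fibroblasts; input: 1,150 cells/well; incubation: overnight cell rest, 72 h compound treatment at 37 °C; measure: % viability versus median cells-only luminescence; medium: IMEM growth medium with 15% fetal bovine serum; dosing: compound addition at 0.1% DMSO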
Calb biofilm kill = kills Candida albicans biofilms | actives 0.14% (n = 85,000) | C. albicans biofilm + clotrimazole, Alamar Blue | inhibition, % at 6 µM;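 active = inhibition above 20%; inactive = inhibition below 20%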;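 note: preformed 24 hr biofilms exposed to compound for 48 hr; 0% = biofilm without compound and 100% = blank killed by clotrimazole plus chlorhexidine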
Active calls of the source: *; . = not tested or not shown. Many of the other results were omitted from the sample, so hits are more common in it than they were.

SMILES	H69AR inhibit	HUVEC prolif 384	HCT116 PTEN-null	bCat KO growth	Lung fibro prol	Calb biofilm kill
COc1ccccc1-c1c(C)nn2c(N3CCC(C(N)=O)CC3)cc(C)nc12	82.7	100.7	95.9	105.2	97.6	12.9
O=C(CCN1C(=O)COc2ccccc21)NCc1cccs1	102.1	96.5	93.1	103.9	100.0	-1.1
C=C(C)COc1ccc(-c2[nH]ncc2-c2ccccc2)c(O)c1	39.2*	37.5	63.2	72.8	94.1	4.0
O=C(COC(=O)CNS(=O)(=O)c1cccc(Br)c1)NC(=O)Nc1ccc2c(c1)OCCO2	.	.	99.2	94.0	.	.
CC1=CC(C)(C)n2c(O)c(C3=NC(=S)NC3=O)c3cc(OC(=O)c4cccc5ccccc45)cc1c32	.	.	0.9*	1.8*	.	.
CN1CCN(C(=S)NC(=O)c2ccc(C(C)(C)C)cc2)CC1	.	.	104.9	98.1	.	.
COc1ccc(C(C)=O)cc1CSc1nc2ccccc2c(=O)n1-c1ccccc1	.	.	46.4	66.2	.	.
CCC(=O)Nc1cc(C(=O)OCc2ccc(C(=O)Oc3ccccc3)cc2)ccc1C	.	.	92.7	82.9	.	.
Cc1cccc2cc(CN(Cc3nnnn3Cc3ccco3)C3CCCC3)c3nnnn3c12	52.8	80.4	75.6	84.4	96.4	0.2
O=C(c1cn(-c2ccccc2)nc1-c1cccs1)N1CCN(c2ccccc2)CC1	10.6*	53.1	25.8	30.0	75.4	1.1
CCc1ccccc1N1CSC2=C(C#N)C(c3ccccc3F)CC(=O)N2C1 (stereo not given)	28.6*	82.4	86.5	71.3	97.3	9.9
CCCCN1C[C@H](O)[C@@H](O)[C@H](O)[C@H]1CO	91.4	100.6	1.2*	1.0*	94.6	8.7
COc1cc2c3c(c1)C1(C(=O)N3C(C)(C)C=C2C)C(C#N)=C(N)Oc2cc(O)ccc21 (stereo not given)	64.9	68.2	73.8	74.0	92.8	8.5
CCCCNC(=O)CCn1c(=O)c2ccccc2n(Cc2ccccc2C)c1=O	.	.	90.4	90.3	.	.
O=C1c2sc3nc4c(c(=O)n3c2C(=O)N1c1ccccc1)CCC4	34.8*	98.2	56.0	58.8	90.4	5.0
COc1cc(C(=O)Oc2cccc(C=O)c2)cc(OC)c1OC	25.4*	72.8	65.2	53.4	86.3	5.9
CCOC(=O)c1[nH]c(C)c(C(=O)NCc2ccc(Cl)cc2)c1C	88.2	79.0	88.0	90.0	105.2	8.5
CCOC(=O)c1cc(C)n(Cc2ccc(OCC)c(OC)c2)c1C	88.8	93.6	86.2	71.6	85.2	8.8
CCOc1ccc2[nH]c(=O)c(CN(Cc3ccc(F)cc3)C(=O)c3ccco3)cc2c1	15.9*	48.7	29.4	33.9	77.9	2.1
Cc1ccc(S(=O)(=O)/C(=C/Cl)NC(=O)c2ccccc2)cc1	.	.	8.7	6.0*	.	.
CCNc1nc(N)nc(-c2cc(Cl)ccc2O)n1	.	.	6.5	5.2*	.	.
COc1ccc(OC)c(Nc2cc(-c3ccccc3)nc(N)n2)c1	25.1*	43.6	13.0	13.2	63.7	9.4
Oc1ccc(Nc2nc(NCC3CCCO3)c3ccccc3n2)cc1 (stereo not given)	36.6*	34.9	14.8	7.9	86.0	1.0
Cc1ccc(C(=O)NC(=C(Cl)Cl)S(=O)(=O)c2ccc(C)cc2)cc1	.	.	75.5	80.2	.	.
COC(=O)c1ccccc1NC(=O)Cn1c(-c2nonc2N)nc2ccccc21	8.2*	22.5*	18.5	16.4	47.0*	-3.1
SMILES	H69AR inhibit	HUVEC prolif 384	HCT116 PTEN-null	bCat KO growth	Lung fibro prol	Calb biofilm kill
O=Cc1cccn1Cc1ccccc1[N+](=O)[O-]	.	.	92.9	98.7	.	.
CC(=O)Cn1c(N2CCC(Cc3ccccc3)CC2)nc2c1c(=O)[nH]c(=O)n2C	65.6	82.8	95.7	87.0	90.3	-1.8
CCOC(=O)c1nnc(-c2ccc(C)cc2)nc1Oc1ccccc1Cl	.	.	102.5	85.5	.	.
CCOC(=O)c1sc(NC(=O)CSc2nnnn2-c2ccc(C)cc2C)nc1C	83.9	25.1*	88.2	94.3	99.6	2.7
CCOc1ccccc1NC(=O)Cn1nnc(C(=O)NCc2ccco2)c1N	26.1*	51.0	12.4	10.5	55.1	2.9
CC(C)NC(=S)N/N=C/c1cc(Br)ccc1O	.	.	9.1	11.9	.	.
Cc1cccc(Cn2nnc3c2C(=O)c2ccccc2C3=O)c1	13.5*	3.4*	3.0*	4.5*	69.9	8.0
O=C(NCc1ccccn1)[C@H]1C[C@@H]1[C@H](NP(=O)(c1ccccc1)c1ccccc1)c1ccccc1	.	.	0.6*	0.8*	.	.
Cc1ccc(NC(=O)/C(=C/c2cccc([N+](=O)[O-])c2)NC(=O)C2CCCCC2)c(C)c1	26.7*	33.0	67.4	63.7	9.6*	6.4
